Screening results as filed in PubChem.
Rows were chosen to be rich in hits. Some 1.8% of all compounds tested hit in one or more screens of this group.
M5 PAM = CHRM5 positive allosteric modulation | P08912 | CHO-K1 hM5, Fluo-8 calcium, ACh EC20 PAM; 0% = ACh EC20, 100% = ACh EC100 | activation, % at 3 µM | 360,000 tested, 0.3% active | AID 624038;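 active = activation above the run cutoff, the mean activation of all test compounds plus 3 SD, cut at about 18% in these data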
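System – CHO-K1 hM5 cells · Compound – 3 µM, single dose · Incubation – compound preincubation 140 s before EC20 acetylcholine addition · Technique – Fluo-8 calcium fluorescence · Measure – Max/basal fluorescence ratio as % of EC20–EC100 ACh window · Benchmarks – low control EC20 acetylcholine (0%), high control EC100 acetylcholine (100%) · Replication – singlicate, one well per test compound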
M4 antag = blocks acetylcholine activation of human M4 receptor; P08173; CHO-hM4 cells, ACh EC80, Fluo-8 calcium fluorescence; inhibition, % at 3 µM; 360,000 tested, 0.73% active;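 active = inhibition above its plate's cutoff, the mean inhibition of sample wells plus 3 SD, cut at about 27% in these data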;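 also: 0% = acetylcholine EC80 with DMSO and 100% = DMSO without agonist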
Target sequence (P08173 whole entry, looked up): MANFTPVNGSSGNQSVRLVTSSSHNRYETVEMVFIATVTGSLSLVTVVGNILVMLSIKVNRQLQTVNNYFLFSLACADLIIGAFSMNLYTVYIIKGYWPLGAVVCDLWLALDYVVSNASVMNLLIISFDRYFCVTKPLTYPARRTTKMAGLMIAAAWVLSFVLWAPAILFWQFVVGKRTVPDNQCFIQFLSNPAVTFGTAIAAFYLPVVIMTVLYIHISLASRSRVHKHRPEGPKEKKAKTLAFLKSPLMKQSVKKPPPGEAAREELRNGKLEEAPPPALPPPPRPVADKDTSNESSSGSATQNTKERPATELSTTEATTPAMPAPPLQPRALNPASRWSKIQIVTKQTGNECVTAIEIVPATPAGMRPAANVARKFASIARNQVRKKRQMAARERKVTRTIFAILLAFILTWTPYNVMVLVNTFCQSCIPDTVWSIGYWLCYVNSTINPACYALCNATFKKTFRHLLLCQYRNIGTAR
CHRM4 PAM = potentiates acetylcholine response at human M4 receptor | CHO-K1 hM4/Gqi5, Fluo-8 calcium fluorescence, ACh EC20; 0% = ACh EC20, 100% = maximal ACh | P08173 | 360,000 tested, 0.4% active | activation, % at 3 µM;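 active = activation above its plate's cutoff, the mean activation of sample wells plus 3 SD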
M5 ag = CHRM5 agonism in calcium assay | P08912 | CHO-K1 hM5 cells, Fluo-8 calcium fluorescence; 0% DMSO wells, 100% maximal acetylcholine response | activation, % at 3 µM | 360,000 tested, 0.19% active | AID 624037;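 active = activation above the run's mean over test compounds plus 3 SD, cut at about 23% in these data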;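 also: signal is peak over basal fluorescence ratio across the kinetic read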
M4 ag = CHRM4 agonism in calcium assay; CHO-K1 hM4/Gqi5, Fluo-8 calcium fluorescence; vehicle 0%, full acetylcholine response 100%; P08173; 360,000 tested, 0.14% active; AID 624127; activation, % at 3 µM;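 active = activation above the run mean over all test wells plus 3 SD, cut at about 32% in these data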;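 also: peak over basal fluorescence ratio per well then scaled between controls; 0% = DMSO wells and 100% = acetylcholine at EC100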
CHRM5 antagonist = CHRM5 antagonism in calcium assay | inhibition, % at 3 µM | 360,000 tested, 0.59% active | CHO-hM5 cells, Fluo-8 calcium fluorescence, ACh EC80 | P08912 | AID 624040;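 active = inhibition above a per-plate cutoff, the mean of that plate's test compounds plus 3 SD, cut at about 27% in these data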;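 also: 0% = acetylcholine EC80 with DMSO and 100% = DMSO without agonist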
* marks the source's active call; other numbers are inactive results; ! = not confirmed by another sample.

SMILES	M5 PAM	M4 antag	CHRM4 PAM	M5 ag	M4 ag	CHRM5 antagonist
CN1CCC(=C2c3ccccc3C=Cc3ccccc32)CC1	-18.1	99.5*	-18.8	0.8	6.3	99.0*
COCCNc1nc(NCc2ccccc2OC)c2sccc2n1	-9.6	-16.4	-1.0	2.3	13.9	4.1
CN1CCC=C(C(=O)N2c3ccccc3Sc3ccc(Cl)cc32)C1	-31.9	86.1*	-58.8	-22.1	2.4	98.9*
O=[N+]([O-])c1ccc(N2CCN(C(=S)Nc3ccc(F)cc3F)CC2)cc1	-23.0	11.6	-16.3	6.8	15.2	33.5*
CCc1ccc(S(=O)(=O)Nc2c(C)nc3nc[nH]n3c2=O)cc1	37.8*	-9.9	5.2	7.7	2.0	4.1
Cc1ccc(C)c(Cn2nnc(C(=O)Nc3ccc4c(c3)OCCO4)c2N)c1	2.3	-4.1	6.8	36.2*	22.9	5.9
CN(C(=O)c1ccc(-c2nn(C)c(=O)c3ccccc23)cc1)C1CCCCC1	-8.2	-2.6	-6.3	4.5	14.4	4.5
O=C(CN1CCC(O)CC1)N1c2ccccc2C=Cc2ccccc21	-33.2	28.8*	-21.3	-10.3	0.8	19.4
Nc1nc(N)nc(-c2cc(O)ccc2O)n1	-0.3	-4.0	7.7	1.9	1.2	2.6
COc1ccc(S(=O)(=O)N2CCOCC2)cc1NC(=O)CCc1nc2ccccc2c(=O)[nH]1	-6.6	0.1	-0.5	-5.7	-0.2	5.6
CCOCCCNC(=O)C(NC(=O)Cc1cccs1)c1ccc(C)cc1 (centres undefined)	5.8	-4.2	21.0*	2.5	0.2	8.7
ClC(Cl)(Cl)c1nc2ccccc2n2nncc12	-0.6	17.5	-3.8	-5.0	0.6	14.2
CC1=CC(=O)C2(C)C(C)=C(C)C12C (centres undefined)	-4.0	-8.3	2.8	0.9	0.5	2.9
Cc1cccc(C)c1NC(=O)COC(=O)c1ccc([N+](=O)[O-])o1	-1.8	-8.3	-3.8	-3.0	0.5	1.0
COc1ccc(C(c2nnnn2-c2ccc3c(c2)OCCO3)N2CCN(C/C=C/c3ccccc3)CC2)cc1 (centres undefined)	-22.2	34.6*	-15.9	-6.5	3.4	67.2*
COc1cccc(CNC(=O)C2CCN(S(=O)(=O)c3ccc4c(c3)C(C)(C)C(=O)N4C)CC2)c1	-7.3	-27.5	-1.1	-1.8	4.0	-2.4
COc1cccc2c1cc1c(=O)n(CC(=O)NCCCN3CCCCC3)nc(C)n12	0.6	4.7	0.7	-6.2	0.1	-2.3
COc1ccc(N2CCN(C(=O)CSc3nnc4n3C(C)(C)Cc3ccccc3-4)CC2)cc1	-1.6	3.8	4.2	-1.1	-0.1	2.4
CCC1CCCCN1S(=O)(=O)c1ccc(S(=O)(=O)N(Cc2cccs2)C2CC2)cc1 (centres undefined)	-21.8	45.1*	-17.7	-4.2	5.2	10.7
CC(=O)c1cccc(NC(=O)c2ccc(C)o2)c1	-3.2	10.0	-1.4	-0.4	0.7	10.5
O=C(C[C@H]1CC[C@@H]2[C@H](COC[C@@H](O)CN2Cc2ccc(Cl)cc2)O1)NCCc1ccccc1	-5.0	5.6	-4.4	0.5	2.8	10.5
CC(O)[C@@H](NC(=O)C1CCC(CNC(=O)[C@H](Cc2ccccc2)NC(=O)OC(C)(C)C)CC1)C(=O)O (some centres undefined)	-5.5	-8.6	16.3*	-3.5	-0.3	7.7
Cn1nccc1C(=O)Nc1cccc(S(=O)(=O)N2CCOCC2)c1	2.4	7.6	21.8*	-0.7	1.4	-1.6
COc1cc(/C=C2\SC(=S)N(Nc3ccccc3)C2=O)ccc1O	-11.2	27.4*	-21.8	29.3*	45.2*	28.6*
CCc1ccc(NC(=O)CCS(=O)(=O)c2ccc(Cl)cc2)cc1	-4.4	1.1	2.0	-7.7	2.0	3.2
SMILES	M5 PAM	M4 antag	CHRM4 PAM	M5 ag	M4 ag	CHRM5 antagonist
Cc1oc(S(=O)(=O)N2CCCCC2)cc1NC(=O)Nc1ccc(Cl)cc1	-28.1	0.6	-23.7	8.7	22.1	31.7*
Cc1ccc(C(=O)NCCNC(=O)c2ccc(F)cc2)cn1	1.9	-1.0	5.2	-1.4	3.2	8.0
Cc1ccc(C(=O)N(Cc2ccccc2)C(C)(C)C)cc1C	-19.7	36.6*	-15.4	-9.4	-1.6	20.2
CN1CCS/C1=C\C=C1/SC(=S)N(CC(=O)O)C1=O	-14.3	8.3	-0.9	48.6*	25.8	11.7
COC(=O)c1ccc2nc(-c3cccc(Br)c3)c(Cc3ccsc3)n2c1	0.8	-14.5	21.3*	0.6	-0.5	-9.6
COc1ccc(C2NC(=S)N3C(c4ccc(OC)cc4)NC(=S)N23)cc1 (centres undefined)	-2.3	-1.6	16.7	-4.9	1.2	-0.1
CCC[C@@H]1CCCO[C@@](C(=O)NCc2ccccn2)(C(F)(F)F)C1	-1.4	-7.3	0.2	-3.8	0.1	8.5
CCc1cc(C(=O)Cc2nc3ccccc3s2)c(O)cc1OCC(=O)O	-0.3	36.1*	6.5	3.2	1.1	-3.3
CC(C)S(=O)(=O)N1CCCC(C(=O)c2cccc(Cl)c2)C1 (centres undefined)	-0.3	-7.6	5.5	-5.1	2.1	-8.1
CCn1cc(C(=O)N(C)c2ccc(OC)cc2OC)c2cc(OC)c(OC)cc2c1=O	11.0	-26.9	13.7*	-4.2	2.0	0.1
COc1ccccc1CCNC(=O)C(=O)c1cn(CC(=O)N2CCCC2)c2ccccc12	0.8	-23.1	0.2	-1.6	8.3	-7.5
O=C(CCN1CCN2CCCC2C1)N1c2ccccc2Sc2ccc(Cl)cc21 (centres undefined)	-10.0	16.1	-18.0	-6.9	1.3	10.6
COc1ccc(CC2(CO)CCN(CC3=Cc4cc(Cl)ccc4OC3)CC2)cc1	-15.3	28.7*	-19.8	-1.3	16.1	25.2
COc1ccc(-c2c(C)nc(N)nc2-c2ccc(OCc3ccc(C)cc3)cc2O)cc1OC	-4.8	-7.6	-0.4	-2.9	-0.4	0.3
CC1(C)Cc2c(c(N3CCOCC3)nc3sc(C(=O)Nc4cccc(Cl)c4)c(N)c23)CO1	13.4	-4.8	17.8*	-0.8	2.2	-11.8
CN(CCCC1CCCC1)C(=O)c1cc(COc2ccc(F)cc2F)on1	-9.1	-3.0	-6.6	-3.7	1.4	6.9
CC(C)(C)NC(=O)C1(C)CCC(=O)N1CCCn1ccnc1 (centres undefined)	-3.4	-8.0	-0.8	4.5	0.9	0.7
CN1CCC(=C2c3ccccc3CC(=O)c3sccc32)CC1	-18.9	71.5*	-17.0	0.5	5.9	98.1*
COc1ccc([C@H]2CC(=O)C=C(c3ccc(OC(F)(F)F)cc3)C2)cc1	-9.7	-3.7	9.1	0.3	0.2	11.2
